# Experimental data taken from paper PMC3207261 (European journal of nuclear medicine and molecular imaging, 2010).
# Values joined by “and” are separate entries in the source; they are usually repeats but may differ in a detail not shown here. Equal values may be shown once. “Also recorded” adds a separate entry of the source. Read-outs that look alike come from different tables or passages of the source. Marks after values point to notes of the source that are not given here.
# Columns and labels:
# [1] = cited from earlier work
# [2] = Radiation dose of other ^18F-labeled radioligands; format: in vivo; settings: approximate effective dose calculated from the reported doses of individual organs
# [3] = Whole-body PET biodistribution after intravenous injection of ^18F-SP203; format: in vivo, humans
# Procedure, shortened: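 Seven healthy volunteers (3 female, 4 male) received 141±41 MBq i.v. 2-D dynamic whole-body PET covered seven 15-cm bed positions (head to upper thigh) in 16 frames (15 s–4 min), 300 min total, including three 30-min rest periods. OSEM reconstruction with attenuation and scatter correction. Regions were drawn per coronal slice (high-uptake organs) or on summed slices (low-uptake). Uptake was expressed as % injected activity, mean±SD.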
# [4] = Residence times of source organs from whole-body imaging; format: in vivo, humans; settings: mean±SD
# Procedure, shortened: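 Residence time = area under each organ's time–activity curve (fraction of injected activity). Decay correction was removed and recovery correction applied (first-frame body activity vs dose-calibrator value). Area was trapezoidal to end of imaging, then physical decay only to infinity. Right-lung activity was scaled by the lung mass ratio 1:1.87. Organs spanning beds used the timing of their main bed position.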
# [5] = Radiation absorbed doses by Medical Internal Radiation Dose scheme; format: in vivo, humans
# Procedure, shortened: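 Mean residence times of seven subjects were entered for a 70-kg adult male model. Red marrow residence came from the lumbar vertebrae, with all vertebral activity assigned to marrow, × 100/11.7. […] Bladder used the dynamic model with a 2.4-h voiding interval. Maximal injectable activity was derived from dose per MBq against the annual dose limits.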
# [6] = format: in vivo, humans
# [7] = system: glutathione S-transferase; settings: both in vitro and in vivo, via glutathione S-transferase, ref [16]; cited from earlier work
# mGluR5 = settings: late time points; ref [3]; cited from earlier work
# [8] = ref Communication from R.M. Kessler
smiles,measurement,setting,value
N[C@@H](Cc1cc(O)c(O)cc1[18F])C(=O)O [^18F-FDOPA],Dose to red marrow,[1]; ref [24],10.5 μSv/MBq
same,Effective dose,[1]; ref [24],19.9 μSv/MBq
COC(=O)[C@H]1[C@@H](c2ccc(Cl)cc2)C[C@@H]2CC[C@H]1N2CC[18F] [^18F-FECNT],Dose to red marrow,[1]; ref [21],16.1 μSv/MBq
same,Effective dose,[1]; ref [21],15.8 μSv/MBq
COC(=O)[C@H]1[C@@H](c2ccc(I)cc2)C[C@@H]2CC[C@H]1N2CCC[18F] [^18F-FPCIT],Effective dose,[2]; ref [25],~8.6^a μSv/MBq
same,Dose to red marrow,[1]; ref [25],5.1 μSv/MBq
C=CCN1CCC[C@H]1CNC(=O)c1cc(CCC[18F])cc(OC)c1OC [^18F-Fallypride],Dose to red marrow,[1]; [8],19.5 μSv/MBq
same,Effective dose,[1]; [8],21.1 μSv/MBq
Fc1ncccc1OC[C@@H]1CCN1 [^18F-Fluoro-A-85380],Dose to red marrow,[1]; ref [23],14.1 μSv/MBq
same,Effective dose,[1]; ref [23],23.7 μSv/MBq
C[C@]12CCC(=O)C[C@@H]1CC[C@@H]1[C@@H]2CC[C@]2(C)[C@@H](O)[C@@H]([18F])C[C@@H]12 [^18F-Fluorodihydrotestosterone],Effective dose,[2]; ref [20],~12.5^a μSv/MBq
same,Dose to red marrow,[1]; ref [20],18.7 μSv/MBq
Cc1cn([C@H]2C[C@H]([18F])[C@@H](CO)O2)c(=O)[nH]c1=O [^18F-Fluorothymidine],Effective dose,[2]; ref [19],~15.5^a μSv/MBq
same,Dose to red marrow,[1]; ref [19],24.0 μSv/MBq
CNc1ccc(-c2nc3ccc(O)cc3s2)cc1[18F] [^18F-GE067],Dose to red marrow,[1]; ref [22],15.3 μSv/MBq
same,Effective dose,[1]; ref [22],33.8 μSv/MBq
"N#Cc1cc(F)cc(C#Cc2csc(C[18F])n2)c1 [^18F-SP203, 3-fluoro-5-(2-(2-^18F-(fluoromethyl)-thiazol-4-yl)ethynyl)benzonitrile]","Time of peak uptake in brain, kidneys, lungs, heart and spleen",[3]; after injection,≤ 8 min
same,Distribution of radioactivity in the skeleton,[3]; bone structures with vs without red marrow,most of the radioactivity was in bone structures that contain red marrow and not in those without red marrow; also recorded: the majority of activity in the human skeleton was in the red marrow rather than in bone itself; also recorded: most of the radioactivity was in bone structures that contain red marrow and not in bones without red marrow
same,Peak uptake in brain,"[3]; brain, seven healthy humans, i.v.",11 % of injected activity
same,Radioactivity accumulated in gallbladder (asymptote / maximum),[3]; gallbladder,0.9 % of injected activity
same,Time to reach asymptote / maximum in gallbladder,[3]; gallbladder,≤ 100 min
same,Peak uptake in heart,[3]; heart,3.4 % of injected activity
same,Defluorination in humans,[3]; judged from distribution of radioactivity in bone structures with various proportions of bone and red marrow,undergoes little defluorination
same,Peak uptake in liver,"[3]; liver, seven healthy humans, i.v.",12.8±3.4 % of injected activity
same,Peak uptake in lungs,[3]; lungs,4.7 % of injected activity and 4.7±1.5 % of injected activity
same,Radioactivity accumulated in red marrow (asymptote),[3]; red marrow,14 % of injected activity
same,Time to reach asymptote in red marrow,[3]; red marrow,≤ 100 min
same,"Residence time, brain","[4]; brain, seven subjects",0.192 h and 0.192 ± 0.048 h
same,"Residence time, gallbladder","[4]; gallbladder, seven subjects",0.018 h and 0.018 ± 0.009 h
same,"Residence time, heart","[4]; heart, seven subjects",0.024 h and 0.024 ± 0.008 h
same,"Residence time, kidney","[4]; kidney, seven subjects",0.037 ± 0.004 h
same,"Residence time, liver","[4]; liver, seven subjects",0.091 h and 0.091 ± 0.015 h
same,"Residence time, lungs","[4]; lungs, seven subjects",0.065 h and 0.065 ± 0.017 h
same,"Residence time, red marrow",[4]; red marrow (from lumbar vertebrae x 100/11.7),0.307 h and 0.307 ± 0.063 h
same,"Residence time, remainder of body",[4]; remainder of body,1.585 ± 0.147 h
same,"Residence time, spleen","[4]; spleen, seven subjects",0.014 h and 0.014 ± 0.004 h
same,Maximal injectable activity per year,"[5]; Europe, effective dose limit 10 mSv per year",no more than 562 MBq
same,"Radiation dose, brain",[5],127.0 mrem/mCi
same,"Radiation dose, brain",[5]; standard reference man,34.5 μSv/MBq
same,Pharmacological effects during the 5-h scan,"[6]; 141±41 MBq (1.9±1.0 nmol SP203) i.v., subject reports, ECG, blood pressure, pulse rate, respiration rate",no pharmacological effects
same,Effects in blood and urine tests,[6]; acquired 7 to 24 h after radioligand injection,no effects were noted
same,Defluorination in rat brain,[7],defluorinated
same,Radioactivity in the skull in human brain imaging,mGluR5,moderate uptake of radioactivity in the skull; also recorded: moderate amount of radioactivity accumulation in the skull
FC(F)(F)c1nnnn1-c1ccc(OC[18F])c(CN[C@H]2CCCN[C@H]2c2ccccc2)c1 [^18F-SPARQ],Dose to red marrow,[1]; ref [7],15.8 μSv/MBq
same,Effective dose,[1]; ref [7],29.3 μSv/MBq
